Data on twelve compounds can be found in ChEMBL document CHEMBL1124816, “Effect of structure on potency and selectivity in 2,6-disubstituted 4-(2-arylethenyl)phenol lipoxygenase inhibitors” (J Med Chem, 1990).

The first experiment deals with T1, Polyunsaturated fatty acid 5-lipoxygenase (Homo sapiens, UniProt P09917).
T1 sequence (P09917 whole entry): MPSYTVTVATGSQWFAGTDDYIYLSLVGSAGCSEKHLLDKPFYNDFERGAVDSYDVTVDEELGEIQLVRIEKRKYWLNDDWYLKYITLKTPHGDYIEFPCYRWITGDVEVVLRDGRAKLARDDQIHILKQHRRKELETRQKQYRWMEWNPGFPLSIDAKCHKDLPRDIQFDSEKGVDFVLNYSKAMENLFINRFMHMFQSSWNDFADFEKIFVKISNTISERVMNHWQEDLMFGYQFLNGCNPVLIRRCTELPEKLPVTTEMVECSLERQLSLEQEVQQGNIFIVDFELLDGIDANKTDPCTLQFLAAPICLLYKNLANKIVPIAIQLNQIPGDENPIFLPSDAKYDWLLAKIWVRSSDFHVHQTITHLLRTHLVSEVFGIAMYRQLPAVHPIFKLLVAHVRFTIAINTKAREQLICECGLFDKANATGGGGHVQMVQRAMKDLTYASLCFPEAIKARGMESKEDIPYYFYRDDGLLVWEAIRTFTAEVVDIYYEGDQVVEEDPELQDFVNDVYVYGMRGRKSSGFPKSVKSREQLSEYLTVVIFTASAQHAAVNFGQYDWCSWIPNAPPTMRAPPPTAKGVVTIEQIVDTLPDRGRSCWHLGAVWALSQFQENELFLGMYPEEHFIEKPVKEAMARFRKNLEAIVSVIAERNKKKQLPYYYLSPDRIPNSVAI
Kind of experiment: Inhibition of human neutrophil 5-lipoxygenase.
As a reminder, the IC50 is the concentration needed to halve the response being measured. A high value points to weaker potency in that assay. `Cc1cc(/C=C/c2cc(F)cc(F)c2)cc(C)c1O` gave an IC50 of under 1000 nM.
`Cc1cc(/C=C/c2csc3ccccc23)cc(C)c1O` yielded an IC50 of under 1000 nM.
`CCCC/C(=C\c1cc(C)c(O)c(C)c1)c1ccc(F)cc1` gave an IC50 of under 1000 nM.
Still for that read-out and setting: then `CCc1cc(/C=C/c2ccc(C)cc2)cc(CC)c1O`, with under 1000 nM; and `Cc1cc(/C=C/c2cccs2)cc(C)c1O`, with 54 nM.
Compound `CCCc1cc(/C=C/c2cccs2)cc(OC)c1O` displayed an IC50 of 86 nM.
Same read-out and setting: then `Cc1cc(/C=C/c2ccc(F)cc2)cc(C)c1O` [ENOFELAST], with 120 nM.
`Cc1cc(/C=C/c2ccc3ccccc3c2)cc(C)c1O` had an IC50 of under 1000 nM.
Consider `COc1ccc(/C=C/c2cc(C)c(O)c(C)c2)cc1`, for which the IC50 is 91 nM.
On to `Cc1ccc(/C=C/c2cc(C)c(O)c(C)c2)cc1`, for which half-maximal inhibition (IC50) required 290 nM.
On to `Cc1cc(/C=C/c2ccncc2)cc(C)c1O`, for which the midpoint of inhibition, the IC50, lay at 1000 nM.
Take `Cc1cc(/C=C/c2ccsc2)cc(C)c1O`: the IC50 was 45 nM.

For a further experiment, the target named is T2, Polyunsaturated fatty acid 5-lipoxygenase (Homo sapiens) (UniProt P09917).
T2 sequence (whole entry): T1 sequence (P09917 whole entry)
As to the kind of experiment: Inhibition of lipoxygenase at the concentration of 0.1 uM. Put shortly: (§1)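 5-LO activity measured in human peripheral blood leukocytes. Percent inhibition at a single test concentration is compared with untreated control, with significance by ANOVA and Tukey's multiple comparisons test (p < 0.05).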
One may read the inhibition as the change of the read-out against control, counted positive when it falls. In turn, `Cc1cc(/C=C/c2cc(F)cc(F)c2)cc(C)c1O` gave an inhibition of 6%.
For `Cc1cc(/C=C/c2csc3ccccc23)cc(C)c1O`, the inhibition is 13%.
Turning to `CCCC/C(=C\c1cc(C)c(O)c(C)c1)c1ccc(F)cc1`, the inhibition stood at 17%.
Compound `CCc1cc(/C=C/c2ccc(C)cc2)cc(CC)c1O` had an inhibition of 21%.
Compound `Cc1cc(/C=C/c2ccc3ccccc3c2)cc(C)c1O` gave an inhibition of 16%.
The compound `Cc1cc(/C=C/c2ccncc2)cc(C)c1O` had an inhibition of 1%.

Another experiment deals with T2, Polyunsaturated fatty acid 5-lipoxygenase (Homo sapiens). As to the kind of experiment: Inhibition of lipoxygenase at the concentration of 1 uM. Summed up: as §1
On to `Cc1cc(/C=C/c2cc(F)cc(F)c2)cc(C)c1O`, for which the inhibition is 81%.
`Cc1cc(/C=C/c2csc3ccccc23)cc(C)c1O` registered an inhibition of 87%.
As for `CCCC/C(=C\c1cc(C)c(O)c(C)c1)c1ccc(F)cc1`, the inhibition came out at 93%.
On the same count and under the same terms, then `CCc1cc(/C=C/c2ccc(C)cc2)cc(CC)c1O`, with 91%; and `Cc1cc(/C=C/c2ccc3ccccc3c2)cc(C)c1O`, with 61%.
With `Cc1cc(/C=C/c2ccncc2)cc(C)c1O`, the inhibition is 51%.

Another experiment is filed under the species Cavia porcellus. As to the kind of experiment: Inhibition of cell influx (total cells) in guinea pig. The class given is functional. Put shortly: (§2)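 Male Hartley guinea pigs (250–300 g), ovalbumin-sensitized, fasted, pretreated 60 min before challenge with pyrilamine (10 mg/kg ip), indomethacin (10 mg/kg ip) and test agent (ip as 5% Tween 80 suspension). Challenged with aerosolized ovalbumin; 4 h later anesthetized and exsanguinated for late-phase inflammatory cell influx counts (total cells, PMN).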
The Inhibition is the percentage by which the read-out fell short of the control. Low readings indicate a weak effect, high ones a strong effect. Regarding `Cc1cc(/C=C/c2cccs2)cc(C)c1O`, the Inhibition is on record as 78%.
With `CCCc1cc(/C=C/c2cccs2)cc(OC)c1O`, the Inhibition worked out at 77%.

Another experiment has as its system Cavia porcellus. Kind of experiment: Inhibition of antigen-induced leukotriene-mediated bronchoconstriction in conscious guinea pig at the dose of 10mg/Kg, ip. The class given is functional. Summed up:
(§3)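 Male Hartley guinea pigs (250–300 g), actively ovalbumin-sensitized, fasted 18 h, anesthetized, pleural pressure transducer fitted. Dosed 60 min before aerosolized ovalbumin challenge with pyrilamine (10 mg/kg ip), indomethacin (10 mg/kg ip) and test agent (ip as 5% Tween 80 suspension). Head-out plethysmography after recovery; Cdyn mean change from baseline over 5–15 min post-challenge vs controls; 5–10 animals per dose; Dunnett's test.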
By inhibition in vivo is commonly meant the drop in the measured response relative to a control, in per cent. Higher therefore signals a response far below the control. For the compound `Cc1cc(/C=C/c2cccs2)cc(C)c1O`, the inhibition in vivo at 10 mg/kg stood at 34.5%.

In the next experiment the test system is Cavia porcellus. Kind of experiment: Inhibition of antigen-induced leukotriene-mediated bronchoconstriction in conscious guinea pig at the dose of 30mg/Kg, ip. The class given is functional. Summed up: as §3
In turn, `Cc1cc(/C=C/c2cccs2)cc(C)c1O` yielded an inhibition in vivo at 30 mg/kg of 70.3%.
Compound `CCCc1cc(/C=C/c2cccs2)cc(OC)c1O` registered an inhibition in vivo at 30 mg/kg of 57%.
Consider `COc1ccc(/C=C/c2cc(C)c(O)c(C)c2)cc1`, for which at 30 mg/kg the inhibition in vivo was 28%.
Consider `Cc1cc(/C=C/c2ccsc2)cc(C)c1O`, for which the inhibition in vivo at 30 mg/kg was determined as 26%.

The subject of a further experiment is Cavia porcellus. Kind of experiment: Inhibition of antigen-induced leukotriene-mediated bronchoconstriction in conscious guinea pig at the dose of 30mg/Kg, ip. It is filed as functional. Summed up: as §3
The compound `Cc1cc(/C=C/c2ccc(F)cc2)cc(C)c1O` [ENOFELAST] yielded an inhibition in vivo at 30 mg/kg of 43%.
Same read-out and setting: next, `Cc1ccc(/C=C/c2cc(C)c(O)c(C)c2)cc1`: 59%.

The next experiment concerns the target T3, Cyclooxygenase (Homo sapiens, UniProt P35354+P23219). As to the kind of experiment: Inhibition of human platelet Prostaglandin G/H synthase.
The compound `Cc1cc(/C=C/c2cc(F)cc(F)c2)cc(C)c1O` had an IC50 of 1000 nM.
Still for that read-out and setting: next, `Cc1cc(/C=C/c2csc3ccccc23)cc(C)c1O`: 400 nM; `CCCC/C(=C\c1cc(C)c(O)c(C)c1)c1ccc(F)cc1`: 1000 nM.
As to `CCc1cc(/C=C/c2ccc(C)cc2)cc(CC)c1O`, the half-maximal inhibitory concentration (IC50) is under 10000 nM.
In turn, `Cc1cc(/C=C/c2cccs2)cc(C)c1O` came in with an IC50 of 780 nM.
In the case of `CCCc1cc(/C=C/c2cccs2)cc(OC)c1O`, the 50% inhibitory concentration (IC50) is 1300 nM.
With `Cc1cc(/C=C/c2ccc(F)cc2)cc(C)c1O` [ENOFELAST], the IC50 worked out at 1300 nM.
`Cc1cc(/C=C/c2ccc3ccccc3c2)cc(C)c1O` gave an IC50 of under 10000 nM.
In the case of `COc1ccc(/C=C/c2cc(C)c(O)c(C)c2)cc1`, the concentration for half-maximal inhibition (IC50) was 1500 nM.
As for `Cc1ccc(/C=C/c2cc(C)c(O)c(C)c2)cc1`, the IC50 turned out to be 3200 nM.
`Cc1cc(/C=C/c2ccncc2)cc(C)c1O` came in with an IC50 of over 10000 nM.
Compound `Cc1cc(/C=C/c2ccsc2)cc(C)c1O` gave an IC50 of under 10000 nM.

Test system in another experiment: not listed separately
As to the kind of experiment: Inhibition of human platelet Prostaglandin G/H synthase at the concentration of 10 uM. Summed up: (§4)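 CO activity measured in human platelets. Percent inhibition at a single test concentration is compared with untreated control, with significance by ANOVA and Tukey's multiple comparisons test (p < 0.05).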
`Cc1cc(/C=C/c2cc(F)cc(F)c2)cc(C)c1O`: the inhibition worked out at 74%.
In turn, `CCCC/C(=C\c1cc(C)c(O)c(C)c1)c1ccc(F)cc1` came in with an inhibition of 86%.
In turn, `CCc1cc(/C=C/c2ccc(C)cc2)cc(CC)c1O` showed an inhibition of 73%.
The compound `Cc1cc(/C=C/c2ccc3ccccc3c2)cc(C)c1O` had an inhibition of 66%.
`Cc1cc(/C=C/c2ccncc2)cc(C)c1O` came in with an inhibition of 17%.
`Cc1cc(/C=C/c2ccsc2)cc(C)c1O` had an inhibition of 96%.

A further experiment deals with T3, Cyclooxygenase. Kind of experiment: Inhibition of human platelet Prostaglandin G/H synthase at the concentration of 1 uM. Summed up: as §4
Consider `Cc1cc(/C=C/c2cc(F)cc(F)c2)cc(C)c1O`, for which the inhibition was 50%.
On the same count and under the same terms, then `CCCC/C(=C\c1cc(C)c(O)c(C)c1)c1ccc(F)cc1`, with 52%.
In turn, `CCc1cc(/C=C/c2ccc(C)cc2)cc(CC)c1O` registered an inhibition of 35%.
Same read-out and setting: next, `Cc1cc(/C=C/c2ccc3ccccc3c2)cc(C)c1O`: 37%; `Cc1cc(/C=C/c2ccncc2)cc(C)c1O`: 0%; `Cc1cc(/C=C/c2ccsc2)cc(C)c1O`: 38%.

For another experiment, the species on record is Cavia porcellus. Kind of experiment: Inhibition of cell influx (PMN) in guinea pig. The class given is functional. Summed up: as §2
As to `Cc1cc(/C=C/c2cccs2)cc(C)c1O`, the Inhibition worked out at 95%.
On the same count and under the same terms, next, `CCCc1cc(/C=C/c2cccs2)cc(OC)c1O`: 54%.
